From ChEMBL document CHEMBL1149554, “Dual bioactivity of resveratrol fatty alcohols: differentiation of neural stem cells and modulation of neuroinflammation” (2007)

Columns and labels:
Neuron [1] = assay: Neuronal differentiation activity assessed as increase in number of neurons at 0.1 uM in relative to control; format: functional, Homo sapiens
Method in brief: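 Neurospheres (undifferentiated aggregates containing 5–10% neural stem cells, raised with EGF and bFGF) were treated with compound and scored for differentiation into neurons. The % of neurons was compared with ethanol vehicle control, or divided by the % of neurons obtained with retinoic acid treatment. Neuron morphology was also rated qualitatively. Each compound was tested in at least three independent experiments.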

Neuron [2] = assay: Neuronal differentiation activity assessed as increase in number of neurons at 0.1 uM in relative to 5 uM retinoic acid
[3] = Inhibition of LPS-stimulated nitric oxide production in mouse MMGT12 cells after 48 hrs; format: functional; design: scale not given: the % may be the effect or the level left
Method in brief: (§1)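 Mouse MMGT-12 microglial cells stimulated with LPS in the presence or absence of test compound at several concentrations. Supernatants were collected, and accumulated NO was measured at 48 h by the Griess method and secreted TNF-α at 24 h by ELISA. Data are expressed as % of the LPS-only control, as mean ± SEM of three independent experiments.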

[4] = Inhibition of LPS-stimulated TNFalpha production in mouse MMGT12 cells after 24 hrs by ELISA; format: functional; design: scale not given: the % may be the effect or the level left; method in brief: as §1

SMILES	Activity (Neuron [1]) [%]	Activity (Neuron [2])	Activity [3] [%]	Activity [4] [%]
COc1ccc(/C=C/c2cc(OC)c(CCCCCCCCCCCCO)c(OC)c2)cc1	188			
COc1ccc(/C=C/c2cc(OC)c(CCCCCCCCCCCCCCO)c(OC)c2)cc1	135			
OCCCCCCCCCCc1c(O)cc(/C=C/c2ccc(O)cc2)cc1O	108	0.53		
OCCCCCCCCCCCCCCc1c(O)cc(/C=C/c2ccc(O)cc2)cc1O	160			
CCCCCCCCCCCCc1c(O)cc(/C=C/c2ccc(O)cc2)cc1O	106	0.52		
COc1ccc(/C=C/c2cc(OC)c(CCCCCCCCCCO)c(OC)c2)cc1	147			
COc1ccc(/C=C/c2cc(OC)c(CCCCCCCCCCCCCCCCO)c(OC)c2)cc1	107	0.53		
OCCCCCCCCCCCCc1c(O)cc(/C=C/c2ccc(O)cc2)cc1O	263		50	30
Oc1ccc(/C=C/c2cc(O)cc(O)c2)cc1 [RESVERATROL]	105	0.52		
CC1=C(/C=C/C(C)=C/C=C/C(C)=C/C(=O)O)C(C)(C)CCC1 [TRETINOIN]	203			
